Rce1 inh – inhibitors of yeast Ras-converting enzyme; calls only; hit rate 0.27% among 290,000; AID 2563; yeast membranes, quenched prenylated peptide cleavage fluorescence; Q03530;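 active = fall in fluorescence gain of 50% or more versus controls, with final raw signal at or below 3038400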;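 also: plate controls were neutral control wells for no effect and wells lacking membranes for full effect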
Target sequence (Q03530 whole entry, looked up): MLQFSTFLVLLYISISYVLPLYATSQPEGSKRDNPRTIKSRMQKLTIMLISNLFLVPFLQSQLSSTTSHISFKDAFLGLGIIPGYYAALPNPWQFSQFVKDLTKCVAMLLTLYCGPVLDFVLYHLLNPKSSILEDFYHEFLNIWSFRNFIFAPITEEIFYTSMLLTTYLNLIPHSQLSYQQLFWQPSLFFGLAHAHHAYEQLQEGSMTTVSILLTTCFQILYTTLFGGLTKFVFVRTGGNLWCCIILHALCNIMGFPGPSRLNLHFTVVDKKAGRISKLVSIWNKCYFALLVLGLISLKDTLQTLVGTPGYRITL
ARNT TACC3 PPI – disrupts binding between human ARNT and TACC3; AlphaScreen His-ARNT PAS-B/GST-TACC3 binding, luminescence; TACC3 fragment carries E629A point mutation; inhibition, % at 9.99 µM; hit rate 0.66% among 390,000; Q9Y6A5;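 active = mean inhibition of replicates at least 50% and at least half of replicates each reaching 50%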;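 also: 0% = complete ARNT plus TACC3 wells and 100% = ARNT alone without TACC3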
CAL PDZ FP-1 – inhibitors of human CAL PDZ peptide binding. purified CAL PDZ, TMR-peptide fluorescence polarization, 1 h. hit rate 0.92% among 300,000. inhibition, % at 24.9 µM. AID 602252. Q9HD26;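 active = mean inhibition of at least 30% with at least half of replicates also reaching 30%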;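 also: 0% = DMSO neutral control and 100% = excess unlabeled competitor peptide PRC23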
CAL PDZ FP-2 – blocks peptide binding to human CAL PDZ domain; Q9HD26; purified CAL PDZ, TMR-peptide fluorescence polarization, 1 h; inhibition, % at 20 µM; hit rate 0.02% among 330,000;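 active = highest replicate inhibition of at least 40%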;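 also: plate controls were DMSO neutral control wells for no effect and unlabeled competitor peptide control wells for full effect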
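System: purified tagged CAL PDZ domain construct (CerCALP). Schedule: 1 h incubation at room temperature before polarization reading. Medium: 25 mM sodium phosphate pH 7.4, 150 mM NaCl, TCEP, IgG, Thesit. Read-out: percent inhibition from loss of millipolarization. Measured by: FP readout, S and P plane fluorescence. Probe or stimulus: fluorescent TMR peptide probe.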
AI-2 QS mod – modulators of Vibrio harveyi AI-2 quorum sensing system; Vibrio harveyi JMH597 AI-2 luminescence/OD600 ratio, 9 h; hits give low values; strain lacks LuxN and CqsS sensors; 0 = neutral-control median; activity change, % at 7.5 µM; hit rate 0.4% among 300,000; AID 2094; in the data active = activity change below about -75%, passing the limit was not always enough;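 also: luminescence divided by OD600 gain over 9 h not by final OD600 alone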
An asterisk follows results filed as active; i = inactive; ? = inconclusive; . = not tested or not shown; + = active, no number. This is a sample that favours compounds with a hit; in the whole collection about 1.7% have one here.

SMILES	Rce1 inh	ARNT TACC3 PPI	CAL PDZ FP-1	CAL PDZ FP-2	AI-2 QS mod
CC(C)NC(=O)CCc1nnc(Cc2cccc(C(F)(F)F)c2)o1	i	-1	-1	-1	22
COc1cc(C(=O)NCCc2ccc(S(=O)(=O)N3CCCC3)cc2)cc(OC)c1OC	i	-6	.	-1	29
CC(CN1CCN(C)CC1)OC(=O)c1ccccc1Cl (centres undefined)	i	-8	-3	-2	13
CCC(=O)C1=C(O)C(c2cccc(Oc3ccccc3)c2)CCC1=O (centres undefined)	i	.	-1	-2	23
O=C(CN1C(=O)/C(=C\c2cccc(Br)c2)Oc2ccccc21)NCC1CCCO1 (centres undefined)	+	15	2	-1	17
COc1ccc(NC(=O)CSc2nnc(-c3ccccn3)n2N)cc1Cl	i	2	3	-2	6
FC(F)(F)c1cc(C(F)(F)F)c2ccc(Oc3ccccc3)nc2n1	i	1	-4	-1	-2
C/C(=N\Nc1nc(N)cc(Cl)n1)c1ccc(F)cc1	i	48*	0	-4	-8
Cc1c(C(=O)N2CCOCC2)c(S(=O)(=O)Nc2cccc(F)c2)c(C)n1C	i	1	-3	0	11
CCCN1CCN(CCCNC(=O)c2ccc3c(Cl)c4c(nc3c2)CCCC4)CC1	i	-1	-7	-4	3
COc1ccc(NC(=O)CSc2nnc(-c3ccoc3C)n2CCc2ccccc2)cc1	i	7	103*	.	33
Cc1cc([N+](=O)[O-])nn1CC(=O)N/N=C/c1ccccc1Br	i	5	-4	-1	-21
Oc1ccccc1/C=N/Nc1nn[nH]n1	i	72*	-4	1	8
CCOc1ccc(N(C)S(=O)(=O)c2cc(-c3cc(C)no3)ccc2OC)cc1	i	4	11	-3	-1
O=c1c2cc(Br)ccc2[nH]c(=S)n1Cc1ccccc1	i	-4	.	-1	44
CCC(=O)Nc1cc(-c2nn(CC(=O)N3CCCCC3)c(=O)c3ccccc23)ccc1N1CCOCC1	+	-2	-2	0	30
Cn1c(=O)c2c(nc(N/N=C/c3ccco3)n2C)n(C)c1=O	i	36	17	-1	22
Nc1c2c(nc3ccccc13)CSCC2	i	2	50*	-1	-2
CCOc1ccc(N(CC(=O)NCc2ccc(C)cc2)S(=O)(=O)c2c(C)[nH]c(=O)[nH]c2=O)cc1	i	-1	38*	-1	4
COC(=O)CC1SC(=O)NC1=O (centres undefined)	.	-8	2	-1	14
O=C(/C=C/c1ccccc1)NCCC1=CCCCC1	i	-1	-4	0	-86*
CCOc1cc(/C=C2\SC(=S)N(N3CCOCC3)C2=O)ccc1O	i	-3	1	-2	37
COc1ccc(C2(C)NC(=O)N(CC(=O)Nc3ccc4ccccc4c3)C2=O)cc1OC (centres undefined)	.	-3	0	-3	.
Cc1cccc(NC2=C(NC(=O)c3ccccc3)C(=O)c3ccccc3C2=O)c1	i	39*	1	1	22
O=c1c2ccccc2nc2n1CCCCN2	+	-2	.	-1	31
SMILES	Rce1 inh	ARNT TACC3 PPI	CAL PDZ FP-1	CAL PDZ FP-2	AI-2 QS mod
Cc1cc(C(=O)Nc2ccc(C(=O)O)cc2)c(-c2ccccc2)o1	i	1	3	-2	7
CN(C)c1ccc(NC2=C(Cl)C(=O)c3ccccc3C2=O)cc1	i	53*	2	0	?
COC(=O)c1cc2ccccc2c([N+](=O)[O-])c1O	.	-2	108*	0	.
CCC(C)(C(=O)NC1CCCC1)N(C(=O)CC1NC(=O)NC1=O)c1ccc(C)cc1 (centres undefined)	i	0	60*	0	6
Nc1[nH]nc2nc3ccccc3cc12	i	4	47*	0	19
COc1ccc(Nc2nc(-c3c(C)nc4ncccn34)cs2)cc1	.	46*	-1	4	.
NS(=O)(=O)c1ccc(NC(=O)c2cccc(Cl)c2)cc1	i	-6	39*	-1	13
O=S(=O)(N[C@H]1CC[C@H](CCn2cc(-c3cccc(F)c3)nn2)O[C@H]1CO)c1ccccc1	.	-1	.	.	.

Screening results as filed in PubChem BioAssay.
